According to ChEMBL document CHEMBL1123736, “Dihydropyridazinone cardiotonics: synthesis and inotropic activity of 5'-(1,4,5,6-tetrahydro-6-oxo-3-pyridazinyl)spiro[cycloalkane- 1,3'-[3H]indol]-2'(1'H)-ones” (J Med Chem, 1987):

Tests used:
Canis familiaris [1] = test: Myocardial contractility in anesthetized dogs on intravenous administration; format: functional; details: Canis lupus familiaris, Myocardium
How it was run: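 Open-chest, pentobarbital-anesthetized dogs. Right ventricular contractility was measured with a Walton-Brodie strain-gauge arch sutured to the ventricle, baseline 50 g tension. Increasing iv doses via the femoral vein at 5-min intervals; peak responses recorded; vehicle controls given. ED50 by linear regression, mean ± SEM (n > 2) or mean ± range (n = 2).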

Canis familiaris [2] = test: Decreased mean arterial blood pressure in anesthetized dogs after intravenous administration; format: functional, Canis lupus familiaris
Canis familiaris [3] = test: Increased heart rate in anesthetized dogs after intravenous administration; format: functional, Canis lupus familiaris
[4] = target: Phosphodiesterase; PDE3 & PDE4; test: (§1) Inhibition of Sarcoplasmic Reticulum cAMP Phosphodiesterase from canine myocardium; format: tissue-based, Canis lupus familiaris
How it was run: (§2)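 PDE came from free sarcoplasmic reticulum vesicles (fraction E) of canine ventricles, stored at -80 °C. Two-step assay with 1 μM cAMP substrate, run 60 min at room temperature (22 ± 2 °C). Enzyme was added to hydrolyze less than 20% of the substrate.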

[5] = target: Phosphodiesterase; PDE3 & PDE4; test: as §1; format: tissue-based, Canis lupus familiaris; remark: listed apart in the source
How it was run: as §2, with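 “substrate. Inhibitors were dissolved in DMSO, with 2.5% v/v carryover. IC50 and 95% confidence limits were obtained by regression of the logit transformation.” for “substrate.”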

SMILES	IC50 [4] [nM]	Ki [5] [nM]	ED50 (Canis familiaris [1]) [mg/kg]	Decrease in MAP (Canis familiaris [2]) [%]	Increase in HR (Canis familiaris [3]) [%]
CC1CC(=O)NN=C1c1ccc2c(c1)C1(CC1)C(=O)N2 (stereo not given)	13		0.0015	35	17
CC1CC(O)=NN=C1c1ccc(-n2ccnc2)cc1 (stereo not given) [CI-930]			0.013		
O=C1CCC(c2ccc(-n3ccnc3)cc2)=NN1 [IMAZODAN]			0.045		
Cc1[nH]c(=O)c(C#N)cc1-c1ccncc1 [MILRINONE]			0.037		

The next lines start with results.

IC50 [4] [nM]	Ki [5] [nM]	SMILES	ED50 (Canis familiaris [1]) [mg/kg]	Decrease in MAP (Canis familiaris [2]) [%]	Increase in HR (Canis familiaris [3]) [%]
930		O=C1CCC(c2ccc3c(c2)C2(CCCC2)C(=O)N3)=NN1	0.133	17	14
290		O=C1CCC(c2ccc3c(c2)C2(CCC2)C(=O)N3)=NN1	0.0348	17	13
130	80	CC1(C)C(=O)Nc2ccc(C3=NNC(=O)CC3)cc21 [INDOLIDAN]	0.0068	15.2	11.8
